{"source": "the RNAGym collection of RNA variant scans (doi:10.1038/s41586-018-0170-7)", "parents": {"B1": {"name": "tRNA (parent)", "chain": "GUUCCGUUGGCGUAAUGGUAACGCGUCUCCCUCCUAAGGAGAAGACUGCGGGUUCGAGUCCCGUACGGAACG"}}}
{"variants_of": "B1", "test": "yeast fitness, log relative to wild type (ln ratio); higher = fitter; tRNA-Arg(CCU), competitive growth, 37 C, 1 M NaCl", "in_short": "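Fitness is the natural log of a genotype's generation count divided by that of the wild type. A combinatorial library of tRNA-Arg(CCU) variants sat on a HIS3 centromeric plasmid in BY4742 lacking the chromosomal gene, from two independent transformations. Pools grew 4 generations in SC-HIS at 30 °C, then ~6.5 generations (~26.5 h) in SC-HIS 1M NaCl at 37 °C, with three outputs per input. Generations came from OD-scaled log2 output/input frequency, inverse-variance weighted across replicates, with variants counted by 125 bp paired-end Illumina sequencing.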"}
{"variant": "U2C C27U C46U C66U A69G A70G", "yeast fitness (ln)": -0.0845}
{"variant": "U2C G6A C27U C66U A70U", "yeast fitness (ln)": -0.203}
{"variant": "C27U C46U C66U A70G C71U", "yeast fitness (ln)": -0.126}
{"variant": "U2C G6U C46U C66A A70G C71U", "yeast fitness (ln)": -0.0101}
{"variant": "U2C C27U A43C C66U A69G A70U C71U", "yeast fitness (ln)": -0.476}
{"variant": "G6U C27U C66A A70G", "yeast fitness (ln)": -0.0711}
{"variant": "G1A U2C G6A C27U A43C C46U A69G A70U C71U", "yeast fitness (ln)": -0.408}
{"variant": "G6U C27U C46U C66A C71U", "yeast fitness (ln)": -0.0489}
{"variant": "U2G C27U C46U A70U C71U", "yeast fitness (ln)": -0.0474}
{"variant": "U2C G6U C46U C66A A70U C71U", "yeast fitness (ln)": -0.121}
{"variant": "G1A U2G G6U C46U A69G A70U", "yeast fitness (ln)": -0.211}
{"variant": "G1A A43C C46U C66A A70G", "yeast fitness (ln)": -0.113}
{"variant": "G1A C27U C66A A70U C71U", "yeast fitness (ln)": -0.243}
{"variant": "G6A C27U C46U A69G A70G", "yeast fitness (ln)": -0.237}
{"variant": "G1A G6A A69G A70U C71U", "yeast fitness (ln)": -0.247}
{"variant": "G1A U2G G6A A43C A70G C71U", "yeast fitness (ln)": -0.224}
{"variant": "U2C C66U A70U", "yeast fitness (ln)": -0.0706}
{"variant": "U2G C27U C66A A70U", "yeast fitness (ln)": -0.0765}
{"variant": "G1A G6A A43C C66U A69G C71U", "yeast fitness (ln)": -0.811}
{"variant": "G1A G6A C46U C66U A70U", "yeast fitness (ln)": -0.0452}
{"variant": "G1A U2C C27U C46U C66A A70U", "yeast fitness (ln)": 0.02}
{"variant": "A43C C66A A69G A70G C71U", "yeast fitness (ln)": -0.159}
{"variant": "U2G G6U C66U", "yeast fitness (ln)": -0.0894}
{"variant": "U2G C27U A43C C46U C66U A69G C71U", "yeast fitness (ln)": -0.394}
{"variant": "G1A U2C G6A A43C C46U A70U", "yeast fitness (ln)": -0.034}
{"variant": "G1A C66A A69G A70G C71U", "yeast fitness (ln)": -0.158}
{"variant": "G1A U2C G6U C27U A43C A70U", "yeast fitness (ln)": -0.14}
{"variant": "G1A A43C C66U A70G", "yeast fitness (ln)": -0.236}
{"variant": "G1A G6A A43C C46U A70U", "yeast fitness (ln)": -0.206}
{"variant": "G1A U2G G6U C27U A43C C46U C66A A70U C71U", "yeast fitness (ln)": -0.626}
{"variant": "U2G C46U C66A C71U", "yeast fitness (ln)": -0.0426}
{"variant": "U2G C27U C66A A69G A70G C71U", "yeast fitness (ln)": -0.247}
{"variant": "G6U A43C C46U C66U A69G A70U C71U", "yeast fitness (ln)": -0.42}
{"variant": "G1A U2G G6U C46U A70U", "yeast fitness (ln)": -0.246}
{"variant": "G6A C27U A43C C66U A69G", "yeast fitness (ln)": -0.373}
{"variant": "U2G G6U A43C C46U C66U A69G A70G C71U", "yeast fitness (ln)": -0.348}
{"variant": "G1A G6U C27U C66U A69G A70U", "yeast fitness (ln)": -0.368}
{"variant": "U2G G6A C66U A69G A70G C71U", "yeast fitness (ln)": -0.161}
{"variant": "G1A U2C G6A C27U A70G C71U", "yeast fitness (ln)": -0.273}
{"variant": "U2C G6U C27U A43C C66A A69G A70U C71U", "yeast fitness (ln)": -0.398}
{"variant": "G1A G6A C66U A69G C71U", "yeast fitness (ln)": -0.0291}
{"variant": "U2C G6U C27U A43C A70U C71U", "yeast fitness (ln)": -0.253}
{"variant": "G1A U2C G6A C27U A43C C71U", "yeast fitness (ln)": -0.295}
{"variant": "U2G G6A C66U A70U", "yeast fitness (ln)": 0.001}
{"variant": "C27U A43C C66A C71U", "yeast fitness (ln)": -0.275}
{"variant": "G1A U2C C27U C71U", "yeast fitness (ln)": -0.238}
{"variant": "G1A U2G G6U A43C C46U C66A A69G A70G C71U", "yeast fitness (ln)": -0.378}
{"variant": "G6A C66U A69G A70U C71U", "yeast fitness (ln)": -0.447}
{"variant": "G1A G6A C66A A69G A70G C71U", "yeast fitness (ln)": -0.194}
{"variant": "U2C A43C C46U", "yeast fitness (ln)": 0.00393}
{"variant": "C27U C46U A70G C71U", "yeast fitness (ln)": -0.256}
{"variant": "G1A G6U C27U A69G A70G C71U", "yeast fitness (ln)": -0.376}
{"variant": "G1A U2G G6A C27U A43C C46U A70U C71U", "yeast fitness (ln)": -0.307}
{"variant": "U2C G6A A43C C46U C66U A70G C71U", "yeast fitness (ln)": -0.0112}
{"variant": "U2G C27U A43C C66U A69G C71U", "yeast fitness (ln)": -0.354}
{"variant": "G6U C46U A69G A70U C71U", "yeast fitness (ln)": -0.301}
{"variant": "G1A U2C G6A A43C C46U C66U A69G A70U", "yeast fitness (ln)": -0.0607}
{"variant": "U2G G6U C27U A43C C66U", "yeast fitness (ln)": -0.298}
{"variant": "G6A C66A", "yeast fitness (ln)": -0.163}
{"variant": "G1A U2C G6U C27U C46U C66A A69G A70G C71U", "yeast fitness (ln)": -0.0613}
{"variant": "G6U A43C C46U C66A A70U C71U", "yeast fitness (ln)": -0.214}
{"variant": "U2G G6A C46U C66U C71U", "yeast fitness (ln)": -0.082}
{"variant": "G6A C27U A43C C46U C66U A69G A70G C71U", "yeast fitness (ln)": -0.28}
{"variant": "G1A C27U C46U C66A A70G", "yeast fitness (ln)": -0.213}
{"variant": "G1A C27U A43C A69G A70U C71U", "yeast fitness (ln)": -0.406}
{"variant": "G1A U2C A43C C46U A69G A70G", "yeast fitness (ln)": -0.0565}
{"variant": "G1A G6U C27U C46U A69G C71U", "yeast fitness (ln)": -0.291}
{"variant": "U2C C27U C46U C66A A70G C71U", "yeast fitness (ln)": -0.181}
{"variant": "G1A U2G G6U C27U C46U A70G C71U", "yeast fitness (ln)": -0.368}
{"variant": "U2C G6A C27U C46U C66U A70G C71U", "yeast fitness (ln)": -0.0332}
{"variant": "G1A U2C G6U C27U A43C A69G A70G C71U", "yeast fitness (ln)": -0.238}
{"variant": "G6A C46U A69G", "yeast fitness (ln)": -0.469}
{"variant": "U2G G6U C27U C66U A69G A70G C71U", "yeast fitness (ln)": -0.273}
{"variant": "U2G G6A C27U C46U C66A A70U C71U", "yeast fitness (ln)": -0.167}
{"variant": "G1A U2C C27U A43C C46U C66U A69G A70U C71U", "yeast fitness (ln)": -0.464}
{"variant": "G1A U2G G6U C27U A43C A70U", "yeast fitness (ln)": -0.338}
{"variant": "G1A U2G G6U A43C C46U A69G A70G", "yeast fitness (ln)": -0.334}
{"variant": "G6U C27U A43C C46U A69G A70G C71U", "yeast fitness (ln)": -0.356}
{"variant": "G6A C46U A70G C71U", "yeast fitness (ln)": -0.145}
{"variant": "C27U A43C C46U C66A A69G A70G", "yeast fitness (ln)": -0.0756}
{"variant": "U2C G6A C46U A69G A70G C71U", "yeast fitness (ln)": -0.145}
{"variant": "G1A U2G G6U C27U A43C C46U C66U A70G C71U", "yeast fitness (ln)": -0.466}
{"variant": "U2G G6U A43C C46U C66A A70G", "yeast fitness (ln)": -0.251}
